Data taken from ChEMBL document CHEMBL4765319, “Identification of a new series of flavopiridol-like structures as kinase inhibitors with high cytotoxic potency” (Eur J Med Chem, 2020).

How the values were obtained:
[1] = test system: SK-OV-3; assay: Antiproliferative activity against human SKOV3 cells assessed as reduction in cell viability incubated for 72 hrs by CellTiter-Blue fluorescence assay; conditions: SK-OV-3, 72 h
[2] = test system: Plasmodium falciparum; assay: Inhibition of Plasmodium falciparum GSK3 assessed as residual activity at 10 uM in presence of ATP by ADP-glo luminescent assay relative to control
Outline: (§1)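 Recombinant P. falciparum GSK3, bacterially expressed, in buffer A (10 mM MgCl2, 1 mM EGTA, 1 mM DTT, 25 mM Tris-HCl pH 7.5, 50 μg/ml heparin). Substrate 0.010 μg/μl GS-1 peptide, 10 μM ATP, ADP-Glo luminescence. Compound at 10 or 1 μM; % residual activity vs DMSO control, mean n = 2.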

[3] = test system: K562; assay: Antiproliferative activity against human K562 cells assessed as reduction in cell viability incubated for 72 hrs by CellTiter-Blue resazurin fluorescence assay; conditions: K562, 72 h
[4] = target: T1, Glycogen synthase kinase-3 beta (Homo sapiens, UniProt P49841); assay: Inhibition of human GSK3beta in presence of ATP by ADP-glo luminescent assay
Outline: (§2)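 Human kinases tested over roughly 0.0003–10 μM by ADP-Glo luminescence with 10 μM ATP, in duplicate. IC50 is taken from dose-response curves.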
Target sequence in this assay (P49841 whole entry): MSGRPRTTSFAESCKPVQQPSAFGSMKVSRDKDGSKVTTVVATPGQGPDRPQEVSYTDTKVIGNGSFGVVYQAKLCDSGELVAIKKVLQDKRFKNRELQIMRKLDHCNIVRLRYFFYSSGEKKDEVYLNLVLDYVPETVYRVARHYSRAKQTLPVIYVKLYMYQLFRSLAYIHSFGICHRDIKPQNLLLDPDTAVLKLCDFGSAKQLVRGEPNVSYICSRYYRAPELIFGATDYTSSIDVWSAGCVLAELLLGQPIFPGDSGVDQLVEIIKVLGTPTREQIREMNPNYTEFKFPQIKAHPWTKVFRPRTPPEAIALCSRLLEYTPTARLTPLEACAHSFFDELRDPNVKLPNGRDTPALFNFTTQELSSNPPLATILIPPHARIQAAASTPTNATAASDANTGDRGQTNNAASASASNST

[5] = target: T1, Glycogen synthase kinase-3 beta; assay: Inhibition of human GSK3beta assessed as residual activity at 1 uM in presence of ATP by ADP-glo luminescent assay relative to control
Outline: (§3)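 Human kinases assayed by ADP-Glo luminescence with 10 μM ATP, compound at 10 or 1 μM. Activity is expressed as % of maximal activity relative to a DMSO control, mean n = 2.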
Target sequence in this assay (P49841 whole entry, looked up): as the sequence (P49841 whole entry) above

[6] = test system: PC-3; assay: Antiproliferative activity against human PC-3 cells assessed as reduction in cell viability incubated for 72 hrs by CellTiter-Blue fluorescence assay; conditions: PC-3, 72 h
[7] = test system: Leishmania major; assay: Inhibition of Leishmania major CK1 assessed as residual activity at 1 uM in presence of ATP by ADP-glo luminescent assay relative to control
[8] = target: T2, CDK9/cyclin T1 (Homo sapiens) (UniProt O60563+P50750); assay: Inhibition of human CDK9/cyclin T assessed as residual activity at 1 uM in presence of ATP by ADP-glo luminescent assay relative to control; assay type: protein-complex assay
Outline: as §3

[9] = test system: SK-BR-3; assay: Antiproliferative activity against human SK-BR-3 cells assessed as reduction in cell viability incubated for 72 hrs by CellTiter-Blue fluorescence assay; conditions: SK-BR-3, 72 h
[10] = target: T1, Glycogen synthase kinase-3 beta; assay: Inhibition of human GSK3beta assessed as residual activity at 10 uM in presence of ATP by ADP-glo luminescent assay relative to control
Outline: as §3
Target sequence in this assay (P49841 whole entry, looked up): as the sequence (P49841 whole entry) above

[11] = target: T2, CDK9/cyclin T1 (Homo sapiens); assay: Inhibition of human CDK9/cyclin T assessed as residual activity at 10 uM in presence of ATP by ADP-glo luminescent assay relative to control; assay type: protein-complex assay
Outline: as §3

[12] = target: CDK9/cyclin T1 (Homo sapiens, UniProt P50750); assay: Inhibition of human CDK9/cyclin T in presence of ATP by ADP-glo luminescent assay; assay type: protein-complex assay
Outline: as §2

[13] = test system: Plasmodium falciparum; assay: Inhibition of Plasmodium falciparum GSK3 assessed as residual activity at 1 uM in presence of ATP by ADP-glo luminescent assay relative to control
Outline: as §1

[14] = species: Sus scrofa; assay: Inhibition of porcine CK1delta/epsilon assessed as residual activity at 1 uM in presence of ATP by ADP-glo luminescent assay relative to control
[15] = target: T3, Cyclin-dependent kinase 5/CDK5 activator 1 (Homo sapiens) (UniProt Q00535+Q15078); assay: Inhibition of human CDK5/p25 assessed as residual activity at 1 uM in presence of ATP by ADP-glo luminescent assay relative to control; assay type: protein-complex assay
Outline: as §3

[16] = target: T4, CDK2/Cyclin A2 (Homo sapiens) (UniProt P24941+P20248); assay: Inhibition of human CDK2/cyclin A assessed as residual activity at 10 uM in presence of ATP by ADP-glo luminescent assay relative to control; assay type: protein-complex assay
Outline: as §3

[17] = species: Sus scrofa; assay: Inhibition of porcine GSK3alpha/beta assessed as residual activity at 1 uM in presence of ATP by ADP-glo luminescent assay relative to control
Outline: (§4)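 Porcine brain GSK3α/β, native and affinity-purified. Assayed by ADP-Glo luminescence with 10 μM ATP and 0.010 μg/μl GS-1 peptide substrate. Buffer A: 10 mM MgCl2, 1 mM EGTA, 1 mM DTT, 25 mM Tris-HCl pH 7.5, 50 μg/ml heparin. Compound tested at 10 or 1 μM. Result is % of maximal activity versus DMSO control, mean of n = 2.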

[18] = test system: NCI-N87; assay: Antiproliferative activity against human NCI-N87 cells assessed as reduction in cell viability incubated for 72 hrs by CellTiter-Blue fluorescence assay; conditions: NCI-N87, 72 h
[19] = test system: HCT-116; assay: Antiproliferative activity against human HCT-116 cells assessed as reduction in cell viability incubated for 72 hrs by CellTiter-Blue fluorescence assay; conditions: HCT-116, 72 h
[20] = test system: Leishmania major; assay: Inhibition of Leishmania major CK1 assessed as residual activity at 10 uM in presence of ATP by ADP-glo luminescent assay relative to control
[21] = target: CDK2/Cyclin A2 (Homo sapiens, UniProt P24941); assay: Inhibition of human CDK2/cyclin A in presence of ATP by ADP-glo luminescent assay; assay type: protein-complex assay
Outline: as §2

[22] = target: Cyclin-dependent kinase 5/CDK5 activator 1 (Homo sapiens, UniProt Q00535); assay: Inhibition of human CDK5/p25 in presence of ATP by ADP-glo luminescent assay; assay type: protein-complex assay
Outline: as §2

[23] = target: T4, CDK2/Cyclin A2 (Homo sapiens); assay: Inhibition of human CDK2/cyclin A assessed as residual activity at 1 uM in presence of ATP by ADP-glo luminescent assay relative to control; assay type: protein-complex assay
Outline: as §3

[24] = target: T3, Cyclin-dependent kinase 5/CDK5 activator 1 (Homo sapiens); assay: Inhibition of human CDK5/p25 assessed as residual activity at 10 uM in presence of ATP by ADP-glo luminescent assay relative to control; assay type: protein-complex assay
Outline: as §3

[25] = test system: MIA PaCa-2; assay: Antiproliferative activity against human MIA PaCa-2 cells assessed as reduction in cell viability incubated for 72 hrs by CellTiter-Blue fluorescence assay; conditions: MIA PaCa-2, 72 h
[26] = species: Sus scrofa; assay: Inhibition of porcine GSK3alpha/beta assessed as residual activity at 10 uM in presence of ATP by ADP-glo luminescent assay relative to control
Outline: as §4

[27] = species: Sus scrofa; assay: Inhibition of porcine CK1delta/epsilon assessed as residual activity at 10 uM in presence of ATP by ADP-glo luminescent assay relative to control

T3 sequence (Q00535 whole entry): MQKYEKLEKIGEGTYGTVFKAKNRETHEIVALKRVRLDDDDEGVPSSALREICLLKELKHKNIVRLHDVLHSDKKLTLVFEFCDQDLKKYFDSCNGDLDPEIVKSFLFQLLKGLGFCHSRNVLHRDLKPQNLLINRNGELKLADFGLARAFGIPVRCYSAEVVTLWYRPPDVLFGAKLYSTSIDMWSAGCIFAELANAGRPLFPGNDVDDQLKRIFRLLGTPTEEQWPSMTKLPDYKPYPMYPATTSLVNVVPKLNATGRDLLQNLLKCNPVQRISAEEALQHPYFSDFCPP
T3 sequence (Q15078 99-307 partner limits assumed): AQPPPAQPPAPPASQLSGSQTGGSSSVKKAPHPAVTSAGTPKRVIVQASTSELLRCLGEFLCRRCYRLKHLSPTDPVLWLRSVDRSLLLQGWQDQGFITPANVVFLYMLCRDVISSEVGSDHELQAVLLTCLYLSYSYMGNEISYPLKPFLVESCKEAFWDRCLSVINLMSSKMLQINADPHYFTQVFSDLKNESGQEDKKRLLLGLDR
Sequence of CDK9/cyclin T1 (O60563 whole entry): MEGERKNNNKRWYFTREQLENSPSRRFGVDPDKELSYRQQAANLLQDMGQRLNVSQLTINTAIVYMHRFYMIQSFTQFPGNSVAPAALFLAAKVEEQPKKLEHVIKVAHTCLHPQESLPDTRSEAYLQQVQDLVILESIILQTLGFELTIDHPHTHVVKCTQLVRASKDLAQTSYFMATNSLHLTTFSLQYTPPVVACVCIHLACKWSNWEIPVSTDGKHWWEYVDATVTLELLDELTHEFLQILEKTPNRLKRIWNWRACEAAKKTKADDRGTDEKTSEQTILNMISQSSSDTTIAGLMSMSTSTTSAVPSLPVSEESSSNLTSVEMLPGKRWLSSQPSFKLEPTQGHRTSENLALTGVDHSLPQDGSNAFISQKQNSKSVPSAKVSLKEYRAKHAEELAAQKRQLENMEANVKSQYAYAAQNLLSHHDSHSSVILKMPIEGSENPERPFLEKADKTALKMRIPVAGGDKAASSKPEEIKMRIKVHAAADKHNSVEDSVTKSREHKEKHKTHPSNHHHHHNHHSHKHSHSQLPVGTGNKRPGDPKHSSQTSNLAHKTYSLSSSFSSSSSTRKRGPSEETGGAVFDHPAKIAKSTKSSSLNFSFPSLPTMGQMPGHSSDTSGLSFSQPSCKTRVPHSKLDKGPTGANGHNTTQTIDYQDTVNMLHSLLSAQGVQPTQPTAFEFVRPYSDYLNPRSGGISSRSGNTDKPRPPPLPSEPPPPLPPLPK
Sequence of CDK9/cyclin T1 (P50750 whole entry): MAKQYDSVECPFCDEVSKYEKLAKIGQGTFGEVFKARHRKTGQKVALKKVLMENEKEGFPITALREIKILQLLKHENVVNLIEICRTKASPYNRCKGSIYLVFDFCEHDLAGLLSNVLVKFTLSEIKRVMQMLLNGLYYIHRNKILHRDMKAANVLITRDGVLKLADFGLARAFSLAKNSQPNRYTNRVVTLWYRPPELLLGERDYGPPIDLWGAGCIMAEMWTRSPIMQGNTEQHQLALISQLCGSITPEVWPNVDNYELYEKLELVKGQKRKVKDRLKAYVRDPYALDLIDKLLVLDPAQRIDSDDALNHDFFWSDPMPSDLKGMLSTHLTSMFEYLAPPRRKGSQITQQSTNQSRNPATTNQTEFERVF
Sequence of Cyclin-dependent kinase 5/CDK5 activator 1 (Q00535 whole entry): as the sequence (Q00535 whole entry) above
Sequence of Cyclin-dependent kinase 5/CDK5 activator 1 (Q15078 whole entry, further chain): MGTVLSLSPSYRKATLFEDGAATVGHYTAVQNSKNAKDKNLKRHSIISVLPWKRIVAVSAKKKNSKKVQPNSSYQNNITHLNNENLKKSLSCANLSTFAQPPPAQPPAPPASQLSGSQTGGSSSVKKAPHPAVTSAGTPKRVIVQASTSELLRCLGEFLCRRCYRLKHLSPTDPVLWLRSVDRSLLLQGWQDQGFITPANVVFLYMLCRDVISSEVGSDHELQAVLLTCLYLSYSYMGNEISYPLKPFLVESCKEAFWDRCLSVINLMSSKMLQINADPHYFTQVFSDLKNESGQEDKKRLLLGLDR

CC(=O)OC[C@@H]1O[C@@H](Sc2ccc(-c3cc(=O)c4c(O)cc(O)c(C5=CCN(C)CC5)c4o3)cc2)[C@@H](OC(C)=O)[C@H](OC(C)=O)[C@H]1OC(C)=O
IC50 [1]: > 10000 nM

CC(=O)N[C@H](CSc1ccc(-c2cc(=O)c3c(O)cc(O)c(C4=CCN(C)CC4)c3o2)cc1)C(=O)O
IC50 [1]: > 10000 nM

CN1CC=C(c2c(O)cc(O)c3c(=O)cc(-c4ccc(SCCC(=O)NOC5CCCCO5)cc4)oc23)CC1 (configuration not stated)
IC50 [1]: 6850 nM

CN1CC=C(c2c(O)cc(O)c3c(=O)cc(-c4ccc(Nc5ccccc5)cc4)oc23)CC1
IC50 [1]: 1200 nM

CN1CC=C(c2c(O)cc(O)c3c(=O)cc(-c4ccc(Sc5ccc(C(=O)NO)cn5)cc4)oc23)CC1
IC50 [1]: > 10000 nM

CN1CC=C(c2c(O)cc(O)c3c(=O)cc(-c4ccc(S[C@@H]5O[C@@H](CO)C(O)C(O)[C@@H]5O)cc4)oc23)CC1 (single isomer, unassigned)
IC50 [1]: > 10000 nM

CC(=O)OC[C@@H]1O[C@@H](Sc2ccc(-c3cc(=O)c4c(O)cc(O)c(C5=CCN(C)CC5)c4o3)cc2)[C@@H](OC(C)=O)[C@H](OC(C)=O)[C@@H]1OC(C)=O
IC50 [1]: 2870 nM

CN1CC=C(c2c(O)cc(O)c3c(=O)cc(-c4ccc(Sc5nc6ccccc6[nH]5)cc4)oc23)CC1
Activity [2]: 54% | IC50 [3]: 194 nM | IC50 [4]: 117 nM | Activity [5]: 6% | IC50 [6]: 742 nM | Activity [7]: 99% | Activity [8]: 8% | IC50 [9]: 254 nM | Activity [10]: -8% | Activity [11]: 10% | IC50 [12]: 8 nM | Activity [13]: 85% | Activity [14]: 91% | Activity [15]: 14% | Activity [16]: 5% | Activity [17]: 36% | IC50 [1]: 595 nM | IC50 [18]: 183 nM | IC50 [19]: 293 nM | Activity [20]: 40% | IC50 [21]: 162 nM | IC50 [22]: 121 nM | Activity [23]: 35% | Activity [24]: 4% | IC50 [25]: 852 nM | Activity [26]: 11% | Activity [27]: 69%

CN1CC=C(c2c(O)cc(O)c3c(=O)cc(-c4ccc(Sc5nc6ccccc6[nH]5)cc4Cl)oc23)CC1
Activity [2]: 64% | IC50 [3]: 36 nM | IC50 [4]: 216 nM | Activity [5]: 14% | IC50 [6]: 326 nM | Activity [7]: 81% | Activity [8]: 2% | IC50 [9]: 66.6 nM | Activity [10]: 4% | Activity [11]: 3% | IC50 [12]: 15 nM | Activity [13]: > 100% | Activity [14]: 86% | Activity [15]: 42% | Activity [16]: 22% | Activity [17]: 43% | IC50 [1]: 333 nM | IC50 [18]: 12 nM | IC50 [19]: 170 nM | Activity [20]: 35% | IC50 [21]: 1560 nM | IC50 [22]: 550 nM | Activity [23]: 46% | Activity [24]: 14% | IC50 [25]: 361 nM | Activity [26]: 4% | Activity [27]: 48%

CN1CC[C@H](c2c(O)cc(O)c3c(=O)cc(-c4ccccc4Cl)oc23)[C@H](O)C1 [ALVOCIDIB]
Activity [2]: 70% | IC50 [3]: 125 nM | Activity [5]: 50% | Activity [7]: > 100% | Activity [8]: 5% | IC50 [9]: 75 nM | Activity [10]: 10% | Activity [11]: 1% | Activity [13]: > 100% | Activity [14]: > 100% | Activity [15]: 36% | Activity [16]: 11% | Activity [17]: 70% | IC50 [1]: 220 nM | IC50 [18]: 111 nM | Activity [20]: 61% | Activity [23]: 26% | Activity [24]: 13% | IC50 [25]: 320 nM | Activity [26]: 16% | Activity [27]: 78%

CN1CC=C(c2c(O)cc(O)c3c(=O)cc(-c4ccc(SCCC(=O)NO)cc4)oc23)CC1
IC50 [1]: > 10000 nM

CC(=O)OC[C@@H]1O[C@@H](Sc2ccc(-c3cc(=O)c4c(O)cc(O)c(C5=CCN(C)CC5)c4o3)c(Cl)c2)[C@@H](OC(C)=O)C(OC(C)=O)C1OC(C)=O (single isomer, unassigned)
IC50 [1]: 2330 nM

CN1CC=C(c2c(O)cc(O)c3c(=O)cc(-c4ccc(Sc5nc6ccccc6o5)cc4)oc23)CC1
IC50 [1]: 2000 nM

CN1CC=C(c2c(O)cc(O)c3c(=O)cc(-c4ccc(Sc5ncccn5)cc4Cl)oc23)CC1
IC50 [1]: > 10000 nM

CN1CC=C(c2c(O)cc(O)c3c(=O)cc(-c4ccc(Sc5ccc(C(=O)O)cn5)cc4)oc23)CC1
IC50 [1]: > 10000 nM

COC(=O)[C@H](CO)NC(=O)[C@H](CSc1ccc(-c2cc(=O)c3c(O)cc(O)c(C4=CCN(C)CC4)c3o2)cc1)NC(=O)OCc1ccccc1
IC50 [1]: 4300 nM

COC(=O)[C@@H](CSc1ccc(-c2cc(=O)c3c(O)cc(O)c(C4=CCN(C)CC4)c3o2)cc1)NC(=O)OC(C)(C)C
IC50 [1]: 7790 nM

CN1CC=C(c2c(O)cc(O)c3c(=O)cc(-c4ccc(Sc5ccc6ccccc6n5)cc4)oc23)CC1
IC50 [1]: 3800 nM

CN1CC=C(c2c(O)cc(O)c3c(=O)cc(-c4ccc(Sc5ncccn5)cc4)oc23)CC1
IC50 [1]: > 10000 nM

COc1ccc2[nH]c(Sc3ccc(-c4cc(=O)c5c(O)cc(O)c(C6=CCN(C)CC6)c5o4)cc3)nc2c1
IC50 [1]: 1200 nM
